pEC50: −log10 of the molar value. Active and inactive are the calls of the source. The rule behind the calls is not given here.
Experiments:
[1] = biological target: T1, 3-hydroxy-3-methylglutaryl-coenzyme A reductase (Homo sapiens, UniProt P04035); assay: (§1) Induction of degradation of Flag-tagged human HMGCR-dCat-ELuc membrane domain (1 to 499 residues) expressed in HEK293 cells assessed as reduction in HMGCR-dCat-Eluc protein level after 4 hrs by luciferase reporter assay; format: cell-based; conditions: for pEC50: read-out: EC50; for EC50: hek293
T1 sequence (P04035 whole entry): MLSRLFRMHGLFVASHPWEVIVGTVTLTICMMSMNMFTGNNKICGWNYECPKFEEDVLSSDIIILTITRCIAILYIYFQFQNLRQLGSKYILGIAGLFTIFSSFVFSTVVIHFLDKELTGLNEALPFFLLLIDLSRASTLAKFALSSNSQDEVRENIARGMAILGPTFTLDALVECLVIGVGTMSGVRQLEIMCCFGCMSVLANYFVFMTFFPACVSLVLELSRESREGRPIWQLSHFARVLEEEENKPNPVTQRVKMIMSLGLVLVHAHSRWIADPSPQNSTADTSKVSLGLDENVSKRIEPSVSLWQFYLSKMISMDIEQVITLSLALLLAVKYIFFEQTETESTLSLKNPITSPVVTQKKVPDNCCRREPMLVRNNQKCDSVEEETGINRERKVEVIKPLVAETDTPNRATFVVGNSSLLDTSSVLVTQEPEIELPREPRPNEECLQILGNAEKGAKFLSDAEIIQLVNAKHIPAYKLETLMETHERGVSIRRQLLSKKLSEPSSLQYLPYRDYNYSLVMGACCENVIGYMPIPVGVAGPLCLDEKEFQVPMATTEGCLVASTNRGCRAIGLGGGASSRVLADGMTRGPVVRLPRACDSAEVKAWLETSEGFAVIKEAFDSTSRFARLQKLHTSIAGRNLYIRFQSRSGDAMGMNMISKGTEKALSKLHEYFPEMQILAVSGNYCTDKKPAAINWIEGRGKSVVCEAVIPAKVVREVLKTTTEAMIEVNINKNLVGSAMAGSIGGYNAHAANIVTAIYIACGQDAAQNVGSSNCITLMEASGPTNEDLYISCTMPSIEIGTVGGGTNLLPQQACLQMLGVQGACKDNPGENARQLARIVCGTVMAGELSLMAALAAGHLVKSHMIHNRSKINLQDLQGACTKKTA
Method in brief: (§2)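 HEK293 cells stably expressing HMGCR-dCat-ELuc (FLAG-tagged membrane domain, residues 1-499, emerald luciferase) in DMEM/10% FBS. Compound treatment 4 h, then remaining fusion quantified by luciferase luminescence. Normalized to 0.1% DMSO vehicle as % of control. EC50 given as mean ± SD of more than three independent dose-response experiments.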

[2] = system: HEK293; assay: Cytotoxicity against human HEK293 cells assessed as cell viability at 0.01 to 10 uM incubated for 4 hrs by CytoRed viability assay; format: cell-based; conditions: hek293, 4 h, dose 0.01-10 µM
Method in brief: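 CytoRed esterase-based viability read in the same wells as the 4 h HMGCR-dCat-ELuc stable HEK293 degradation assay, just before luciferase measurement.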

[3] = system: HEK293; assay: Cytotoxicity against human HEK293 cells assessed as reduction in cell viability at 10 uM incubated for 4 hrs by CytoRed viability assay; format: cell-based; conditions: hek293, 4 h
Method in brief: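 HEK293 cells stably expressing HMGCR-dCat-ELuc (HMGCR residues 1-499 with FLAG tag and emerald luciferase) are grown in DMEM with 10% FBS and penicillin-streptomycin at 5% CO2. Cells are dosed for 4 h. CytoRed, which reads cellular esterase activity, is measured in the same wells just before the luciferase read. The vehicle is 0.1% DMSO.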

[4] = biological target: T2, 3-hydroxy-3-methylglutaryl-coenzyme A reductase (Homo sapiens) (UniProt P04035); assay: as §1; format: cell-based; method in brief: as §2
T2 sequence (whole entry): T1 sequence (P04035 whole entry)

[5] = biological target: T2, 3-hydroxy-3-methylglutaryl-coenzyme A reductase (Homo sapiens); assay: Induction of degradation of Flag-tagged human HMGCR-dCat-ELuc membrane domain (1 to 499 residues) expressed in HEK293 cells assessed as reduction in HMGCR-dCat-Eluc protein level at 10 uM after 4 hrs by luciferase reporter assay; format: cell-based; method in brief: as §2
[6] = biological target: T2, 3-hydroxy-3-methylglutaryl-coenzyme A reductase (Homo sapiens); assay: Binding affinity to Flag-tagged human HMGCR-dCat-ELuc membrane domain (1 to 499 residues) transfected in HEK293 cell membrane co-transfected with p-CMV-Insig1-myc-FLAG at 20 uM preincubated for 30 mins followed by irradiation with UV light for 3 mins in presence of 50 to 200 uM SRP3042 by immunoprecipitation analysis; format: cell membranes
[7] = biological target: T2, 3-hydroxy-3-methylglutaryl-coenzyme A reductase (Homo sapiens); assay: Binding affinity to Flag-tagged human HMGCR-dCat-ELuc membrane domain (1 to 499 residues) transfected in HEK293 cell membrane co-transfected with p-CMV-Insig1-myc-FLAG at 20 uM preincubated for 30 mins followed by irradiation with UV light for 3 mins by immunoprecipitation analysis; format: cell membranes
[8] = biological target: T3, Insulin-induced gene 1 protein (Homo sapiens) (UniProt O15503); assay: Binding affinity to FLAG/myc-tagged Insig1 transfected in HEK293 cell membrane co-transfected with Flag-tagged human HMGCR-dCat-Eluc membrane domain (1 to 499 residues) at 20 uM preincubated for 30 mins followed by irradiation with UV light for 3 mins by immunoprecipitation analysis; format: cell membranes
T3 sequence (whole entry): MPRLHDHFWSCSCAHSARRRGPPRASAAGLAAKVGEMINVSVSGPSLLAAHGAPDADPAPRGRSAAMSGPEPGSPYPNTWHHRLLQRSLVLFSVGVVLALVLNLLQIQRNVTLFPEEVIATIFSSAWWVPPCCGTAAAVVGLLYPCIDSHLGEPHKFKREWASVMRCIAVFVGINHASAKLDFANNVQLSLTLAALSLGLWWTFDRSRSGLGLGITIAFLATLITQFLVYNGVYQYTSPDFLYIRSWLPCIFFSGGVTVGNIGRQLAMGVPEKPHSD

Row | Compound | pEC50 [1] | Activity [2] | also measured
1 | C#CCCOP(=O)(OC(C)C)C(Cc1cc(C(C)(C)C)nc(C(C)(C)C)c1)P(=O)(OC(C)C)OC(C)C (stereo not drawn) | 6.10 | Non-Toxic | –
2 | CCOP(=O)(OCC)C(=Cc1cc(C(C)(C)C)c(O)c(C(C)(C)C)c1)P(=O)(OCC)OCC | 5.96 | – | Activity [3]: Toxic
3 | CC(C)OP(=O)(OC(C)C)C(Cc1cc(C(C)(C)C)c(O)c(C(C)(C)C)c1)P(=O)(OC(C)C)OC(C)C [APOMINE] | 6.06 | Non-Toxic | –
4 | CCOP(=O)(OCC)C(Cc1cc(C(C)(C)C)c(O)c(C(C)(C)C)c1)P(=O)(OCC)OCC | 5.56 | Non-Toxic | –
5 | CC(C)OP(=O)(OC(C)C)C(Cc1cc(C(C)(C)C)nc(C(C)(C)C)c1)P(=O)(OC(C)C)OC(C)C | 6.82 | Non-Toxic | Activity [4]: Dose-dependent effect
6 | CC(C)OP(=O)(OC(C)C)C(Cc1cc(C(C)(C)C)cc(C(C)(C)C)c1)P(=O)(OC(C)C)OC(C)C | 6.50 | Non-Toxic | –
7 | C#Cc1cc(CC(P(=O)(OC(C)C)OC(C)C)P(=O)(OC(C)C)OC(C)C)cc(C(C)(C)C)c1 | 5.45 | Non-Toxic | –
8 | CC(C)OP(=O)(OC(C)C)C(Cc1cc(N=[N+]=[N-])cc(C(C)(C)C)c1)P(=O)(OC(C)C)OC(C)C | 5.78 | Non-Toxic | –
9 | CCOP(=O)(OCC)C(=Cc1ccc(O)cc1)P(=O)(OCC)OCC | – | Non-Toxic | EC50 [1]: Not Active; Activity [5]: inactive
10 | CCOP(=O)(OCC)C(=Cc1ccc(O)c(C(C)(C)C)c1)P(=O)(OCC)OCC | – | Non-Toxic | EC50 [1]: Not Active; Activity [5]: inactive
11 | CC(C)OP(=O)(OC(C)C)C(Cc1cc(I)cc(C(C)(C)C)c1)P(=O)(OC(C)C)OC(C)C | 5.84 | Non-Toxic | –
12 | CC(C)OP(=O)(O)C(Cc1cc(C(C)(C)C)nc(C(C)(C)C)c1)P(=O)(OC(C)C)OC(C)C (stereo not drawn) | – | Non-Toxic | EC50 [1]: Not Active; Activity [5]: inactive
13 | C#Cc1cc(CC(P(=O)(OC(C)C)OC(C)C)P(=O)(OC(C)C)OC(C)C)cc(N=[N+]=[N-])c1 | – | Non-Toxic | EC50 [1]: Not Active; Activity [5]: inactive
14 | CC(C)OP(=O)(OC(C)C)C(=Cc1cc(C(C)(C)C)c(O)c(C(C)(C)C)c1)P(=O)(OC(C)C)OC(C)C | 5.87 | – | Activity [3]: Toxic
15 | C#CCOP(=O)(OC(C)C)C(Cc1cc(C(C)(C)C)nc(C(C)(C)C)c1)P(=O)(OC(C)C)OC(C)C (stereo not drawn) | 6.20 | Non-Toxic | –
16 | C#CCCC1(CCOP(=O)(OC(C)C)C(Cc2cc(C(C)(C)C)nc(C(C)(C)C)c2)P(=O)(OC(C)C)OC(C)C)N=N1 (stereo not drawn) | 6.38 | Non-Toxic | Activity [4]: Dose-dependent effect; Activity [6]: inactive; Activity [7]: Active; Activity [8]: inactive
17 | CCOP(=O)(OCC)C(=Cc1cc(C(C)(C)C)cc(C(C)(C)C)c1)P(=O)(OCC)OCC | 5.94 | Non-Toxic | –

Reference: ChEMBL document CHEMBL4725260, “Bisphosphonate esters interact with HMG-CoA reductase membrane domain to induce its degradation” (Bioorg Med Chem, 2020)
